Tested on in the first data set: not listed separately
The data set is described as follows: Lipophilicity, log P of the compound. In kind it is physicochemical. As to conditions: octanol/water.
In turn, `CN(C)c1ccc(C#Cc2cnc(OCCOCCOCCF)c([125I])c2)cc1` displayed a logP of 2.6.
The same measure, in the same setting: the same measure for `CN(C)c1ccc(C#Cc2cnc(OCCO)c([125I])c2)cc1`: 2.8.

The target in a further data set is Amyloid-beta precursor protein (Homo sapiens, UniProt P05067). The data set is described as follows: Displacement of [125I]IMPY from beta amyloid plaque in human brain homogenates. In kind it is tissue-based.
Chain of Amyloid-beta precursor protein (P05067 whole entry): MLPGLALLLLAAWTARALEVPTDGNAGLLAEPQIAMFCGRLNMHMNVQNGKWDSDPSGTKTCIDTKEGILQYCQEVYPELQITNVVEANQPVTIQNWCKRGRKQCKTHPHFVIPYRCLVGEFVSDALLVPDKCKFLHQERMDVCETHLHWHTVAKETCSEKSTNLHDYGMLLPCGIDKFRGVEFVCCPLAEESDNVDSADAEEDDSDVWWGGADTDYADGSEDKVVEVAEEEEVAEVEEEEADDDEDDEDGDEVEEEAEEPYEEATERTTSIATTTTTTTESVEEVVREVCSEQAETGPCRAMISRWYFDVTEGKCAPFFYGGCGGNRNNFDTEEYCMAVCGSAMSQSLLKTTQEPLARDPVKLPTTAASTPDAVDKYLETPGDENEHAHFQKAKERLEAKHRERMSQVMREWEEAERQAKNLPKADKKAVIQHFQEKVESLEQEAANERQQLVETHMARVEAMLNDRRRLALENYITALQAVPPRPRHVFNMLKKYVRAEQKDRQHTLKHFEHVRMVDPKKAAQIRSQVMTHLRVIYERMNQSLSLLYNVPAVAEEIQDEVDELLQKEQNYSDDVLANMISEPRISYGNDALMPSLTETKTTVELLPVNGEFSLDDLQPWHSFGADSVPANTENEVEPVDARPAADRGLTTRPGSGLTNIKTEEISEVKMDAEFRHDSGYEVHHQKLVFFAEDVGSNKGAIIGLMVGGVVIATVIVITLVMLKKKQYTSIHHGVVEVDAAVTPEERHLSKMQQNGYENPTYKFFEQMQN
Conditions: not given
The method, boiled down: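 Competition binding with [125I]IMPY as radioligand on homogenates from postmortem Alzheimer's disease brain tissue. Non-radioactive ligands compete for plaque binding, and Ki is derived from the competition. Each value was determined three times with duplicate samples in each measurement, reported as mean ± SEM.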
(In general: In a radioligand displacement assay an active substance lowers the binding of a labelled ligand.)
Molecule `CN(C)c1ccc(C#Cc2cnc(OCCOCCOCCF)c(I)c2)cc1` came in with a Ki of 16.8 nM.
The same measure, in the same setting: the same measure for `CN(C)c1ccc(C#Cc2cnc(OCCO)c(I)c2)cc1`: 9.2 nM.
Same read-out and setting: the same measure for `CN(C)c1ccc(C#Cc2cnc(OCCO)c(Br)c2)cc1`: 6.7 nM; for `CNc1ccc(C#Cc2cnc(OCCOCCOCCF)c(Br)c2)cc1`: 13.1 nM.
With `CNc1ccc(C#Cc2cnc(OCCO)c(Br)c2)cc1`, the Ki is 1.6 nM.
The same measure, in the same setting: the same measure for `CNc1ccc(C#Cc2cnc(OCCO)c(I)c2)cc1`: 12.5 nM; for `OCCOc1ncc(C#Cc2ccc(O)cc2)cc1I`: 6.2 nM; for `CN(C)c1ccc(C#Cc2cnc(OCCOCCOCCF)c(Br)c2)cc1`: 11.2 nM.

In general, logP refers to a log measure of how a compound divides between an organic and an aqueous phase. High values mean higher lipophilicity, low ones lower lipophilicity. Usually Ki stands for a dissociation constant, usually derived from enzyme kinetics or from competition with a known ligand. Read a low Ki as tighter binding.

These data come from ChEMBL document CHEMBL1148884, “Radioiodinated aza-diphenylacetylenes as potential SPECT imaging agents for beta-amyloid plaque detection” (Bioorg Med Chem Lett, 2007).
